In ChEMBL document CHEMBL1949566 (Bioorg Med Chem Lett, 2012):
The source made the active and inactive calls. The rule behind the calls is not given here.

Tested on: Rattus norvegicus
Assay: Antihypertensive activity in conscious spontaneously hypertensive rat assessed as decrease in mean arterial blood pressure at 10 mg/kg, po up to 24 hrs
Type: functional, organism-based
Set-up: dose 10 mg/kg
Settings: Artery
Procedure, shortened: (§1)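 SHRs were acclimatized 10 weeks, then habituated for 7 days to 37 °C chamber prewarming for 10 min, restraint and a tail cuff with pulse sensor. After stabilization, 10 mg/kg was given orally.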
With `CCCCc1nc(C)c(CC(=S)N(C)C)c(=O)n1Cc1ccc(-c2ccccc2-c2nnn[nH]2)cc1` the Activity was “Active”.

Target: T1, Type-1 angiotensin II receptor (Oryctolagus cuniculus) (UniProt P34976)
T1 sequence (whole entry): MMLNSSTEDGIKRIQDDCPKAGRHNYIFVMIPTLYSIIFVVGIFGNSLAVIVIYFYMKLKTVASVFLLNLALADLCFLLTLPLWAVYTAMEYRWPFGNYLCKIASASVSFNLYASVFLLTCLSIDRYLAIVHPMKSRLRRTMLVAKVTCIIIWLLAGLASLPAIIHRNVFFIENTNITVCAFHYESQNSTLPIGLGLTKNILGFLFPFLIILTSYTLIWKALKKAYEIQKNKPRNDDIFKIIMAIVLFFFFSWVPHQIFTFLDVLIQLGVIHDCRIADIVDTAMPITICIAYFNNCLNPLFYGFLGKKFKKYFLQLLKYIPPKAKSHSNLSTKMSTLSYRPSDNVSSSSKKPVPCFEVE
Assay: Antagonist activity at angiotensin 2 receptor type 1 in New Zealand White rabbit descending thoracic aorta rings assessed as inhibition of KCl-induced contraction preincubated for 30 mins prior KCl challenge
Type: functional, tissue-based
Settings: not given
With `CCCCc1nc(C)c(CC(=S)N(C)C)c(=O)n1Cc1ccc(-c2ccccc2-c2nnn[nH]2)cc1` the inhibition was “inactive”.

Target: T2, Type-1 angiotensin II receptor (Oryctolagus cuniculus, UniProt P34976)
T2 sequence (P34976 whole entry): T1 sequence (whole entry)
Assay: Antagonist activity at angiotensin 2 receptor type 1 in New Zealand White rabbit descending thoracic aorta rings assessed as inhibition of angiotensin 2-induced contraction preincubated for 30 mins prior angiotensin 2 challenge
Type: functional, tissue-based
Settings: not given
Procedure, shortened: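 Aortic rings held at 2 g resting tension and equilibrated 60 min with repeated washing in Krebs bicarbonate solution. Responsiveness was checked with AngII, then a control cumulative AngII concentration–contractile response curve was run. After washout, test substance was incubated 30 min and a second AngII curve obtained.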
In the case of `CCCCc1nc(C)c(CCC(=O)OCC)c(=O)n1Cc1ccc(-c2ccccc2-c2nnn[nH]2)cc1`, the IC50 is reported as 2.51 nM. With `CCCCc1nc(C)c(CC(=O)N2CC(C)OC(C)C2)c(=O)n1Cc1ccc(-c2ccccc2-c2nnn[nH]2)cc1` (centres undefined) the IC50 was 1.03 nM. With `CCCCc1nc(C)c(CC(=O)N2CCCC2)c(=O)n1Cc1ccc(-c2ccccc2-c2nnn[nH]2)cc1` the IC50 was 1.58 nM. Compound `CCCCc1nc(C)c(CCC(=O)N2CC(C)OC(C)C2)c(=O)n1Cc1ccc(-c2ccccc2-c2nnn[nH]2)cc1` (centres undefined) has an IC50 of 13.1 nM. For `CCCCc1nc(C)c(CC(=S)N2CCCCCC2)c(=O)n1Cc1ccc(-c2ccccc2-c2nnn[nH]2)cc1`, the IC50 was 6.11 nM. `CCCc1nc(C)c(CC(=O)N(CC)CC)c(=O)n1Cc1ccc(-c2ccccc2-c2nnn[nH]2)cc1` gave an IC50 of 4.69 nM.

Tested on: Rattus norvegicus
Assay: Antihypertensive activity in conscious spontaneously hypertensive rat assessed as decrease in mean arterial blood pressure at 10 mg/kg, po up to 5 hrs
Type: functional, organism-based
Set-up: dose 10 mg/kg
Settings: Artery
Procedure, shortened: as §1
In the case of `CCCCc1nc(C)c(CC(=S)N(C)C)c(=O)n1Cc1ccc(-c2ccccc2-c2nnn[nH]2)cc1`, the Activity is reported as “Active”.

Tested on: Rattus norvegicus
Assay: Antihypertensive activity in iv dosed pithed rat model assessed as inhibition of angiotensin 2-induced pressor response by gould pressure transducer-coupled grass polygraphy
Type: functional
Settings: not given
Procedure, shortened: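 Pithed rats had blood pressure recorded by an arterial catheter to a pressure transducer/polygraph. After about 60 min of stabilization, AngII (100 ng/kg iv) was given three times at 15 min intervals to set a basal pressor response. Compound was then given iv, followed by AngII 100 ng/kg iv. ED50 for 50% inhibition of maximal pressor response came from the dose–pressure curve.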
`CCCCc1nc(C)c(CCC(=O)OCC)c(=O)n1Cc1ccc(-c2ccccc2-c2nnn[nH]2)cc1` showed an ED50 of 0.066 mg/kg. Work on `CCCCc1nc(C)c(CC(=O)N2CC(C)OC(C)C2)c(=O)n1Cc1ccc(-c2ccccc2-c2nnn[nH]2)cc1` (centres undefined) yielded an ED50 of 0.029 mg/kg. Compound `CCCCc1nc(C)c(CC(=O)N2CCCC2)c(=O)n1Cc1ccc(-c2ccccc2-c2nnn[nH]2)cc1` has an ED50 of 0.056 mg/kg. With `CCCCc1nc(C)c(CCC(=O)N2CC(C)OC(C)C2)c(=O)n1Cc1ccc(-c2ccccc2-c2nnn[nH]2)cc1` (centres undefined) the ED50 was 0.228 mg/kg. For `CCCCc1nc(C)c(CC(=S)N2CCCCCC2)c(=O)n1Cc1ccc(-c2ccccc2-c2nnn[nH]2)cc1`, the ED50 was 0.034 mg/kg.

Target: T1, Type-1 angiotensin II receptor (Oryctolagus cuniculus)
Assay: Ratio of losartan IC50 to compound IC50 for antagonist activity at angiotensin 2 receptor type 1 in New Zealand White rabbit descending thoracic aorta rings
Type: functional, tissue-based
Settings: not given
Compound `CCCCc1nc(C)c(CC(=S)N(C)C)c(=O)n1Cc1ccc(-c2ccccc2-c2nnn[nH]2)cc1` has a Ratio IC50 of 145.

Tested on: Rattus norvegicus
Assay: Antihypertensive activity in furosemide treated rat high-renin model assessed as decrease in mean arterial pressure at 10 mg/kg, po up to 8 hrs
Type: functional, organism-based
Set-up: dose 10 mg/kg
Settings: Artery
Procedure, shortened: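 Furosemide 10 mg/kg sc was given 20 and 2 h before the experiment, with food and water withdrawn for 24 h. Mean arterial pressure and heart rate were recorded by polygraph. After about 60 min of stabilization, 10 mg/kg was given orally. Readings were taken at 20, 40 and 60 min, then every 30 min to 8 h.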
For `CCCCc1nc(C)c(CC(=S)N(C)C)c(=O)n1Cc1ccc(-c2ccccc2-c2nnn[nH]2)cc1`, the Activity was “Active”.

Target: not listed separately
Assay: Displacement of [125I]angiotensin 2 from angiotensin 2 receptor type 1 in Sprague-Dawley rat adrenal cortex membranes after 60 mins by gamma counting
Type: cell membranes, Membrane
Settings: not given
Procedure, shortened: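 Adrenal cortex membranes came from male Sprague–Dawley rats (200–250 g); the pellet was taken by differential centrifugation up to 100,000 g. Membranes (60–70 µg protein/assay) were suspended in 50 mM Tris–HCl, 10 mM MgCl2, 0.25% BSA, pH 7.4, with [125I]AngII (0.05 nM) and test compound (3×10^-12 to 10^-6 M, DMSO). Incubation ran 60 min at 25 °C and ended by GF/B filtration. IC50 is 50% inhibition of binding.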
With `CCCCc1nc(C)c(CCC(=O)OCC)c(=O)n1Cc1ccc(-c2ccccc2-c2nnn[nH]2)cc1` the IC50 was 131 nM. Work on `CCCCc1nc(C)c(CC(=O)N2CC(C)OC(C)C2)c(=O)n1Cc1ccc(-c2ccccc2-c2nnn[nH]2)cc1` (centres undefined) yielded an IC50 of 24 nM. `CCCCc1nc(C)c(CC(=O)N2CCCC2)c(=O)n1Cc1ccc(-c2ccccc2-c2nnn[nH]2)cc1` showed an IC50 of 59.2 nM. `CCCCc1nc(C)c(CCC(=O)N2CC(C)OC(C)C2)c(=O)n1Cc1ccc(-c2ccccc2-c2nnn[nH]2)cc1` (centres undefined) showed an IC50 of 72.6 nM. `CCCCc1nc(C)c(CC(=S)N2CCCCCC2)c(=O)n1Cc1ccc(-c2ccccc2-c2nnn[nH]2)cc1` gave an IC50 of 8.04 nM.

Organism: Rattus norvegicus
Assay: Ratio of losartan IC50 to compound IC50 for displacement of [125I]angiotensin 2 from angiotensin 2 receptor type 1 in Sprague-Dawley rat adrenal cortex membranes
Type: cell membranes
Settings: Membrane
`CCCCc1nc(C)c(CC(=S)N(C)C)c(=O)n1Cc1ccc(-c2ccccc2-c2nnn[nH]2)cc1` showed a Ratio IC50 of 615.

Organism: Rattus norvegicus
Assay: Displacement of [125I]angiotensin 2 from angiotensin 2 receptor type 1 in Sprague-Dawley rat adrenal cortex membranes at 10 uM after 60 mins by gamma counting
Type: cell membranes
Settings: Membrane
Work on `CCCCc1nc(C)c(CC(=O)N2CCCC2)c(=O)n1Cc1ccc(-c2ccccc2-c2nnn[nH]2)cc1` yielded an inhibition of 76.7%.

Target: T1, Type-1 angiotensin II receptor (Oryctolagus cuniculus)
Assay: Antagonist activity at angiotensin 2 receptor type 1 in New Zealand White rabbit descending thoracic aorta rings assessed as inhibition of noradrenaline-induced contraction preincubated for 30 mins prior noradrenaline challenge
Type: functional, tissue-based
Settings: not given
For `CCCCc1nc(C)c(CC(=S)N(C)C)c(=O)n1Cc1ccc(-c2ccccc2-c2nnn[nH]2)cc1`, the inhibition was “inactive”.
